# Screening results (PubChem BioAssay)
# CHO parental Ca: counter-screen for OX1R antagonists: effect in parental CHO cells. parental CHO-K1, ATP-induced calcium, Fluo-8 fluorescence. inhibition, % at 5.6 µM. 330,000 tested, 0.63% active. AID 463079;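 active = inhibition above that plate's mean sample inhibition plus 3 SD, cut at about 26% in these data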;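 note: 0% = ATP-challenged DMSO wells and 100% = DMSO wells without ATP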
#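 Test system: untransfected parental CHO cell line; also added: ATP stimulus; dosing: 5.6 µM, single dose; signal: calcium-sensitive Fluo-8 fluorescence; measure: percent inhibition of ATP-evoked calcium rise, normalized to controls; benchmarks: low control ATP plus DMSO, high control DMSO only; replication: one well per compound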
# OX1R antag-1: OX1R (human) antagonism. O43613. OX1R-expressing cells, FRET antagonist read-out. inhibition, % at 6.6 µM. 330,000 tested, 1.8% active; in the data active = inhibition mostly above about 38%, no sharp cut-off; inactive = mostly below about 40%;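 note: 0% = agonist challenge alone and 100% = reference antagonist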
# TAAR1 antag: antagonists of human TAAR1; inhibition, % at 3 µM; CHO RD-HGA16 TAAR1, Fluo-8 calcium fluorescence, antagonist; AID 624466; Q96RJ0; 360,000 tested, 1.5% active;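 active = inhibition above a per-plate cutoff, the mean inhibition of test compounds on that plate plus 3 SD, cut at about 49% in these data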;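 note: 0% = DMSO plus EC80 beta-PEA response and 100% = DMSO alone without agonist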
# Target sequence (Q96RJ0 whole entry, looked up): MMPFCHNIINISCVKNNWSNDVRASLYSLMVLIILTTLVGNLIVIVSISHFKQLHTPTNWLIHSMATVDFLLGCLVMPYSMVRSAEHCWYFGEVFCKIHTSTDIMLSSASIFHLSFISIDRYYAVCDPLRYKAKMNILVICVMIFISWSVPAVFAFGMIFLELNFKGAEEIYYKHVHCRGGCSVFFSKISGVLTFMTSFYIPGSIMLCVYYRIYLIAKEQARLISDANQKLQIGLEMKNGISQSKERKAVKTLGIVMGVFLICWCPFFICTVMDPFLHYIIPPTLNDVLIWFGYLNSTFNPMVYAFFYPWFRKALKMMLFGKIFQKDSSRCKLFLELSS
#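 Test system: hTAAR1-expressing CHO RD-HGA16 cells, Gα16-coupled; Probe or stimulus: EC80 β-phenethylamine stimulus; Compound dosing: single nominal final test compound concentration of 3 µM; Timing: 140 s kinetic read after compound, 140 s after agonist; Signal: Fluo-8 calcium-sensitive fluorescence; Measure: % inhibition of agonist calcium response; Controls: DMSO and EC80 PEA controls.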
# GPR7 antag: antagonists of human GPR7 (neuropeptides B/W receptor 1); P48145; 290,000 tested, 1.1% active; inhibition, % at 4.4 µM; GPR7-expressing cells, fluorescence antagonist assay; in the data active = inhibition above about 16%, passing the limit was not always enough;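 note: cells stimulated with the agonist NPW; 0% = agonist with vehicle and 100% = vehicle without agonist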
# Target sequence (P48145 whole entry, looked up): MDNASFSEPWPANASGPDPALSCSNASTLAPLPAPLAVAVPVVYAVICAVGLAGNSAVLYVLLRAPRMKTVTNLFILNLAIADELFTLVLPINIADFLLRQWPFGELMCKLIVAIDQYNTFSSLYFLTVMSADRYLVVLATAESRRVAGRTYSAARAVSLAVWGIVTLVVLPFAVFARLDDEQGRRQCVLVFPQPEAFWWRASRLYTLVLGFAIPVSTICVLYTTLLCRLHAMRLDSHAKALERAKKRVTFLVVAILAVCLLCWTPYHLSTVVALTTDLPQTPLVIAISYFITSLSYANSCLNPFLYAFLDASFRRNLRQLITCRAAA
# OX1R antag-2: blocks the human orexin 1 receptor. CHO/OX1R cells, Fluo-8 calcium fluorescence, orexin A. 330,000 tested, 0.43% active. AID 434989. inhibition, % at 5 µM;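 active = inhibition above its plate's threshold, mean inhibition of all tested compounds on the plate plus 3 SD, cut at about 37% in these data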;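 note: 0% = orexin A challenge wells and 100% = SB-334867-A antagonist wells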
# TAAR1 agonist: agonists of human TAAR1 | CHO RD-HGA16 TAAR1, Fluo-8 calcium fluorescence; vehicle wells 0%, saturating PEA agonist 100% | activation, % at 3 µM | 360,000 tested, 0.99% active;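 active = activation above the mean activation of all test compounds in the run plus 3 SD, cut at about 38% in these data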
#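 Assay system – CHO-derived RD-HGA16 cells with stable Gα16 and human TAAR1 · Compound dosing – one-point dosing at 3 µM (nominal) · Incubation – 17-24 h seeding, 75 min 37 °C dye, 30 min RT · Measured by – kinetic Fluo-8 calcium fluorescence · Control set – DMSO vehicle as 0%, PEA at EC100 as 100% · Repeats – single well for each compound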
# An asterisk follows results filed as active; . = no result given. Most compounds without a hit are left out; they make up all but 4.6% or so of the library.
SMILES,CHO parental Ca,OX1R antag-1,TAAR1 antag,GPR7 antag,OX1R antag-2,TAAR1 agonist
COc1cc(/C=C/C(=O)OCC(=O)N(CC(C)C)c2c(N)n(Cc3ccccc3)c(=O)[nH]c2=O)ccc1O,.,.,49.4*,.,.,25.2
CCCN(C(=O)CCc1cn(CCC)c2ccccc12)c1ccc(Oc2cccnc2)cc1,.,.,43.5,.,.,0.4
Cc1ccc(C)c2[nH]c(=O)c(C(c3nnnn3Cc3ccccc3)N3CCc4ccccc4C3)cc12 (stereo unspecified),-22.2,12.9,41.8,-4.9,-23.8,48.8*
Cc1occc1C(=O)N/N=C/c1cccc2ccccc12,-21.9,24.0,3.4,1.5,-29.9,-1.8
CCOC(=O)c1c(C)[nH]c(C(=O)COC(=O)C(C)N2C(=O)C3CCCCC3C2=O)c1C (stereo unspecified),-13.5,15.2,51.1*,-10.0,-3.7,21.8
CC1C(=O)N(Cc2cn(CCC3OCCCO3)nn2)CCS(=O)(=O)N1Cc1ccc(-c2ccc(F)cc2)cc1 (stereo unspecified),.,.,36.0,.,.,15.3
O=C(Nc1ccc(Cl)c(Cl)c1)N1CCOCC1,.,.,6.8,-8.8,.,6.4
Cc1ccc(S(=O)(=O)NCC(=O)NCC(=O)NCCc2ccc(Cl)cc2)cc1C,.,.,-9.0,.,.,-0.6
CCc1ccc([C@H]2C[C@H]3[C@H]4C(=O)N(c5ccccc5)C(=O)[C@H]4CC(=O)[C@@H]3CN2S(=O)(=O)c2ccc(C)cc2)cc1,.,.,-4.5,.,.,2.4
CN(CCC#N)C(=O)c1ccc(CNS(=O)(=O)c2ccc(F)cc2)cc1,1.4,16.9,-11.1,16.4*,-6.9,-3.0
CSc1ccc(CN2CCC2(C)C(=O)NC2CCN(Cc3ccccc3)CC2)cc1 (stereo unspecified),.,.,-31.8,.,.,2.4
Cc1cc2sc3ccccc3c(=O)c2c(C)c1O,2.3,68.7*,2.1,6.5,-1.4,-0.9
O=C(/C=C/c1ccc([N+](=O)[O-])cc1)Nc1cccc(S(=O)(=O)NC2=NCCCCC2)c1,-10.2,11.2,49.3*,.,-26.2,7.2
C=CCN1CC(COCCCC)Oc2ccc(Cl)cc2S1(=O)=O (stereo unspecified),.,.,21.9,.,.,4.6
Cc1ccnc(NC(=O)COc2ccc3oc4c(c3c2)CCCC4)c1,-32.7,54.5*,25.7,-4.0,7.5,12.9
Cc1ccc(S(=O)(=O)N(C)[C@H]2C[C@H]3c4[nH]c5cccc(-c6ccccc6)c5c4CCN3C(=O)[C@H]2[C@H](C)O)cc1,.,.,0.6,.,.,1.1
Cc1nnsc1C(=O)NC1CCCc2c1cnn2-c1ccc(C(C)(C)C)cc1 (stereo unspecified),41.0*,27.7,15.9,14.6,12.2,-1.3
Cc1ccccc1C(=O)Oc1ccc2ccc(O)cc2c1,65.9*,19.1,14.2,-4.7,16.4,5.6
CCOc1cc(CN2CCCC(N3CCc4ccccc4C3)C2)ccc1O (stereo unspecified),.,.,-5.2,0.6,.,3.2
COc1cc(/C=C/c2ccc3cccc(OC)c3n2)c(OC(C)=O)c([N+](=O)[O-])c1,-9.7,59.0*,48.9*,15.9,-29.8,7.3
COc1ccc(-c2cc(-c3nnc(COC(=O)c4ccc(O)cc4)o3)c3ccccc3n2)cc1OC,-7.5,13.4,48.4,1.2,-12.0,15.7
COc1ccc(NC(=O)c2cc(-c3ccccn3)nc3ccccc23)c(OC)c1,-20.6,6.7,54.4*,.,-15.5,13.8
Clc1cccc2c1Sc1ccccc1CC2N1CCNCC1 (stereo unspecified),11.0,9.4,22.8,58.2*,9.8,21.0
CCOc1ccc(/C=C/C(=O)Nc2ccccc2C(F)(F)F)cc1,1.8,19.0,-20.0,-2.7,-16.3,-1.3
O=C(NC1=C(NC2CCS(=O)(=O)C2)C(=O)c2ccccc2C1=O)c1ccccc1 (stereo unspecified),-28.4,72.9*,-9.4,-14.6,-10.6,-0.9
SMILES,CHO parental Ca,OX1R antag-1,TAAR1 antag,GPR7 antag,OX1R antag-2,TAAR1 agonist
CC1CC(C)(C)CC2(C1)NC(=O)N(CC(=O)Nc1ccc3[nH]c(=O)[nH]c3c1)C2=O (stereo unspecified),-3.8,2.5,-16.4,.,2.8,1.4
O=C(O)Cc1sc(NC2CCCCC2)nc1-c1ccc(Cl)cc1,32.6*,5.6,-14.4,19.1,15.8,0.8
COC(=O)C1=C(C)N(Cc2cccc(C(F)(F)F)c2)C(=NCc2cc(OC)c(OC)c(OC)c2)NC1c1cccc(C(F)(F)F)c1 (stereo unspecified),.,.,-4.7,.,.,4.1
Cc1ccc(C)c(C(=O)OCC(=O)Nc2cccc(S(=O)(=O)N3CCCCC3)c2)c1,15.1,7.8,34.8,.,53.7*,4.4
O=C(NCc1cccc(C(F)(F)F)c1)c1cccc2c1C(=O)c1ccc(N3CCC(Cc4ccccc4)CC3)cc1S2(=O)=O,26.9,5.6,.,.,49.3,.
O=C(CN1CCOCC1)NNc1c2ccccc2nc2ccccc12,1.2,11.1,11.0,9.0,-24.4,-0.2
Cc1ccc2c(CN3CCN(c4ccccc4)CC3)cc(=O)oc2c1,.,.,4.3,.,.,0.5
O=C(CCS(=O)(=O)c1ccccc1)Nc1cccc(-c2nc3ccccc3s2)c1,-4.8,55.0*,60.1*,0.7,6.4,19.4
Cc1c(Br)c([N+](=O)[O-])nn1C(C)C(=O)N1CCc2ccccc2C1 (stereo unspecified),-13.4,28.6,3.9,7.5,-10.2,39.9*
CCCCNc1c(-c2ccc(-c3ccc(C(C)=O)cc3)c(OC)c2)nc2cc(C)ccn12,15.1,22.6,55.6*,.,24.1,3.1
CCOC(=O)c1sc(N)c(C(=O)OC)c1C,-8.5,16.9,-14.7,18.9,0.3,1.3
CC[n+]1ccccc1/C=C/c1ccc(N(C)C)cc1,.,.,13.6,1.3,.,9.3
CSc1ccc(S(=O)(=O)NCC(=O)OCC(=O)N2CCCC2=O)cc1[N+](=O)[O-],0.2,55.5*,7.0,.,-4.3,1.6
Cc1nn(C)c(C(=O)Nc2ccc3c(c2)OCO3)c1[N+](=O)[O-],.,.,-3.8,-2.4,.,-0.4
CN(C)c1ccc(NC(=O)CSc2nnc(-c3cccs3)n2Cc2ccco2)cc1,-18.4,47.0*,6.7,4.2,35.0,2.1
O=C(CCNC(=O)c1ccccc1)NNC(=O)c1ccc(F)cc1,10.2,7.3,-12.1,.,5.1,7.5
OCCCNc1cc(-c2ccnc(Nc3cccc(Cl)c3)n2)ccn1,-23.9,29.2,80.4*,.,-11.3,16.9
Cc1ccc(CNC(=O)c2oc3ccc(S(=O)(=O)N4CCC5(CC4)OCCO5)cc3c2C)cc1,1.3,35.7,57.4*,-0.2,-18.1,13.2
COCC(=O)NC1CCN(CC(=O)Nc2ccccc2[N+](=O)[O-])CC1,-6.9,30.7,-11.7,-7.2,-6.1,2.2
